The source made the active and inactive calls. The calls are words filed in the database; no cut-off is given here.
Legend:
PtK2 [1] = test: Induction of oxidative stress in potoroo PtK2 cells assessed as change in cell morphology after 24 hrs by immunofluorescence microscopic analysis; assay type: functional, cell-based; conditions: Potorous tridactylus
Outline: (§1)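 PtK2 cells were grown on coverslips and treated once semi-confluent, for 24 h. Cells were fixed with 3.7% paraformaldehyde followed by 0.1% Triton X-100, or with cold methanol/acetone 50:50. Primary and secondary antibodies were applied for 45 min each: anti-GRP94 for ER, anti-α-tubulin. Actin was stained with phalloidin and nuclei with DAPI. Imaging was by fluorescence microscopy with a CCD camera.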

SF-539 = test: Cytotoxicity against human SF539 cells; assay type: functional
HCC 2998 = test: Cytotoxicity against human HCC2998 cells; assay type: functional
OVCAR-4 = test: Cytotoxicity against human OVCAR4 cells; assay type: functional
Saccharomyces cerevisiae [2] = test: Growth inhibition of GTT2-deficient Saccharomyces cerevisiae YLL060C mutant at 20 ug/disc after 24 to 48 hrs by agar diffusion assay; assay type: functional; conditions: read-out: DIZ
Outline: (§2)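 S. cerevisiae deletion mutants or wild type grown on YPD, seeded into liquid agar medium at an optical density of 0.1. 6 mm paper discs soaked with methanolic compound solution were placed on the plates and incubated at 30 °C. Growth was checked after 1 and 2 days, and the inhibition zone diameter was recorded in mm.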

MDA-MB-468 = test: Cytotoxicity against human MDA-MB-468 cells; assay type: functional
T47D = test: Cytotoxicity against human T47D cells; assay type: functional
PtK2 [3] = test: Induction of oxidative stress in potoroo PtK2 cells assessed as reduction in actin stress fibres after 24 hrs by immunofluorescence microscopic analysis; assay type: functional, cell-based; conditions: Potorous tridactylus; outline: as §1
ACHN = test: Cytotoxicity against human ACHN cells; assay type: functional
LOX IMVI = test: Cytotoxicity against human LOXIMVI cells; assay type: functional
PtK2 [4] = test: Induction of oxidative stress in potoroo PtK2 cells assessed as reduction in cell adhesion after 24 hrs by immunofluorescence microscopic analysis; assay type: functional, cell-based; conditions: Potorous tridactylus; outline: as §1
PtK2 [5] = test: Induction of oxidative stress in potoroo PtK2 cells assessed as hole in the endoplasmic reticulum after 24 hrs by immunofluorescence microscopic analysis; assay type: functional, cell-based; conditions: Potorous tridactylus; outline: as §1
SK-OV-3 = test: Cytotoxicity against human SKOV3 cells; assay type: functional
OVCAR-3 = test: Cytotoxicity against human OVCAR3 cells; assay type: functional
CCRF-CEM = test: Cytotoxicity against human CCRF-CEM cells; assay type: functional
SF-268 = test: Cytotoxicity against human SF268 cells; assay type: functional
EKVX = test: Cytotoxicity against human EKVX cells; assay type: functional
A498 [6] = test: Cytotoxicity against human A498 cells; assay type: functional
HL-60 = test: Cytotoxicity against human HL60 cells; assay type: functional
BT-549 = test: Cytotoxicity against human BT549 cells; assay type: functional
OVCAR-8 = test: Cytotoxicity against human OVCAR8 cells; assay type: functional
[7] = Cytotoxicity against human 786-O cells; assay type: functional
CAKI-1 = test: Cytotoxicity against human Caki1 cells; assay type: functional
COLO 205 = test: Cytotoxicity against human COLO205 cells; assay type: functional
HCT-116 = test: Cytotoxicity against human HCT116 cells; assay type: functional
PtK2 [8] = test: Induction of oxidative stress in potoroo PtK2 cells assessed as change in microtubular network after 24 hrs by immunofluorescence microscopic analysis; assay type: functional, cell-based; conditions: Potorous tridactylus; outline: as §1
TK-10 = test: Cytotoxicity against human TK10 cells; assay type: functional
UACC-257 = test: Cytotoxicity against human UACC257 cells; assay type: functional
A498 [9] = test: Cytotoxicity against human A498 cells after 24 hrs by MTT assay; assay type: functional, cell-based; conditions: A498, 24 h
Outline: (§3)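 MTT assay. Cells were seeded at 50,000 cells/mL in medium with 10% fetal calf serum and grown for two days at 37 °C, 10% CO2. Serial dilutions of compound were then added for 24 h. MTT was added (final 0.5 mg/mL) for 2 h, and the formazan was pelleted, washed, dissolved in isopropanol with 0.4% HCl and read at 590 nm. IC50 is the concentration giving 50% of untreated-control absorbance, taken from dose-response curves; mean of two parallel experiments.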

MDA-MB-231 = test: Cytotoxicity against human MDA-MB-231 cells; assay type: functional
Saccharomyces cerevisiae [10] = test: Growth inhibition of SOD1-deficient Saccharomyces cerevisiae YJR104C mutant at 20 ug/disc after 24 to 48 hrs by agar diffusion assay; assay type: functional; conditions: read-out: DIZ; outline: as §2
U-251 = test: Cytotoxicity against human U251 cells; assay type: functional
NCI-H23 = test: Cytotoxicity against human NCI-H23 cells; assay type: functional
HT-29 = test: Cytotoxicity against human HT-29 cells; assay type: functional
Saccharomyces cerevisiae [11] = test: Growth inhibition of GSH2-deficient Saccharomyces cerevisiae YOL049W mutant at 20 ug/disc after 24 to 48 hrs by agar diffusion assay; assay type: functional; conditions: read-out: DIZ; outline: as §2
NCI-H322M = test: Cytotoxicity against human NCI-H322M cells; assay type: functional
RPMI-8226 = test: Cytotoxicity against human RPMI8226 cells; assay type: functional
MCF7 = test: Cytotoxicity against human MCF7 cells after 24 hrs by MTT assay; assay type: functional, cell-based; conditions: MCF7, 24 h; outline: as §3

**Q.** Which results are given for `CC1=C(SCCC(=O)OC(C[Se]C2=C(C)C(=O)c3ccccc3C2=O)C(=O)NCCCCCC(=O)OCc2ccccc2)C(=O)c2ccccc2C1=O` (centres undefined)?
**A.** Activity (PtK2 [1]): Active; GI50 (SF-539): 4.47 µM; LC50 (SF-539): 43.7 µM; TGI (SF-539; read-out: pTGI (converted)): 15.5 µM; GI50 (HCC 2998): 6.46 µM; LC50 (HCC 2998): 46.8 µM; TGI (HCC 2998; read-out: pTGI (converted)): 18.6 µM; GI50 (OVCAR-4): 12.3 µM; LC50 (OVCAR-4): 51.3 µM; TGI (OVCAR-4; read-out: pTGI (converted)): 25.1 µM; zone of inhibition at 20 µg/disc (Saccharomyces cerevisiae [2]): 12 mm; GI50 (MDA-MB-468): 3.02 µM; LC50 (MDA-MB-468): 37.2 µM; TGI (MDA-MB-468; read-out: pTGI (converted)): 8.51 µM; GI50 (T47D): 17.8 µM; LC50 (T47D): > 100 µM; TGI (T47D; read-out: pTGI (converted)): 51.3 µM; Activity (PtK2 [3]): Active; GI50 (ACHN): 12 µM; LC50 (ACHN): 63.1 µM; TGI (ACHN; read-out: pTGI (converted)): 27.5 µM; GI50 (LOX IMVI): 2.75 µM; LC50 (LOX IMVI): 69.2 µM; TGI (LOX IMVI; read-out: pTGI (converted)): 11.5 µM; Activity (PtK2 [4]): Active; Activity (PtK2 [5]): Active; GI50 (SK-OV-3): 7.08 µM; LC50 (SK-OV-3): 44.7 µM; TGI (SK-OV-3; read-out: pTGI (converted)): 19.5 µM; GI50 (OVCAR-3): 5.01 µM; LC50 (OVCAR-3): 42.7 µM; TGI (OVCAR-3; read-out: pTGI (converted)): 18.2 µM; GI50 (CCRF-CEM): 2.82 µM; LC50 (CCRF-CEM): > 100 µM; TGI (CCRF-CEM; read-out: pTGI): > 100 µM; GI50 (SF-268): 7.41 µM; LC50 (SF-268): 44.7 µM; TGI (SF-268; read-out: pTGI (converted)): 20 µM; GI50 (EKVX): 3.63 µM; LC50 (EKVX): 58.9 µM; TGI (EKVX; read-out: pTGI (converted)): 17.8 µM; GI50 (A498 [6]): 12 µM; LC50 (50% lethal concentration) (A498 [6]): > 100 µM; TGI (A498 [6]; read-out: pTGI (converted)): > 100 µM; GI50 (HL-60): 3.09 µM; LC50 (HL-60): > 100 µM; TGI (HL-60; read-out: pTGI (converted)): 8.51 µM; GI50 (BT-549): 3.8 µM; LC50 (BT-549): 36.3 µM; TGI (BT-549; read-out: pTGI (converted)): 12.9 µM; GI50 (OVCAR-8): 4.17 µM; LC50 (OVCAR-8): 50.1 µM; TGI (OVCAR-8; read-out: pTGI (converted)): 15.1 µM; GI50 ([7]; 786-0): 4.68 µM; LC50 ([7]; 786-0): 38 µM; TGI ([7]; 786-0, read-out: pTGI (converted)): 14.1 µM; GI50 (CAKI-1): 6.92 µM; LC50 (CAKI-1): 51.3 µM; TGI (CAKI-1; read-out: pTGI (converted)): 21.4 µM; GI50 (COLO 205): 7.94 µM; CC50 (COLO 205; read-out: pLC50 (the source's name) (converted)): 56.2 µM; TGI (COLO 205; read-out: pTGI (converted)): 22.4 µM; GI50 (HCT-116): 2 µM; LC50 (HCT-116): 11.7 µM; TGI (HCT-116; read-out: pTGI (converted)): 4.57 µM; Activity (PtK2 [8]): inactive; GI50 (TK-10): 13.8 µM; LC50 (TK-10): 53.7 µM; TGI (TK-10; read-out: pTGI (converted)): 26.9 µM; GI50 (UACC-257): 3.47 µM; LC50 (UACC-257): 34.7 µM; TGI (UACC-257; read-out: pTGI (converted)): 10 µM; IC50 (A498 [9]): 5 µM; GI50 (MDA-MB-231): 6.76 µM; LC50 (MDA-MB-231): 55 µM; TGI (MDA-MB-231; read-out: pTGI (converted)): 21.9 µM; zone of inhibition at 20 µg/disc (Saccharomyces cerevisiae [10]): 16 mm; GI50 (U-251): 4.07 µM; LC50 (U-251): 46.8 µM; TGI (U-251; read-out: pTGI (converted)): 13.5 µM; GI50 (NCI-H23): 2.75 µM; LC50 (NCI-H23): 52.5 µM; TGI (NCI-H23; read-out: pTGI (converted)): 7.76 µM; GI50 (HT-29): 3.55 µM; LC50 (HT-29): 83.2 µM; TGI (HT-29; read-out: pTGI (converted)): 20.9 µM; zone of inhibition at 20 µg/disc (Saccharomyces cerevisiae [11]): 10 mm; GI50 (NCI-H322M): 3.8 µM; LC50 (NCI-H322M): 66.1 µM; TGI (NCI-H322M; read-out: pTGI (converted)): 17.4 µM; GI50 (RPMI-8226): 2.63 µM; LC50 (RPMI-8226): > 100 µM; TGI (RPMI-8226; read-out: pTGI (converted)): 7.76 µM; IC50 (MCF7): 10 µM

Reference: ChEMBL document CHEMBL2177069, “Novel peptidomimetic compounds containing redox active chalcogens and quinones as potential anticancer agents” (Eur J Med Chem, 2012)
